Measurements reported in ChEMBL document CHEMBL1129311, “Antitumor agents. 166. Synthesis and biological evaluation of 5,6,7,8-substituted-2-phenylthiochromen-4-ones” (J Med Chem, 1996).
Converted amounts (≈) assume the structure as drawn. The source made the active and inactive calls. The rule behind the calls is not given here.

How the values were obtained:
Tubulin alpha chain = Tubulin alpha chain (Sus scrofa, UniProt P02550); experiment: Inhibitory activity of the compound against tubulin polymerization; format: functional
Sequence of Tubulin alpha chain (P02550 whole entry, looked up): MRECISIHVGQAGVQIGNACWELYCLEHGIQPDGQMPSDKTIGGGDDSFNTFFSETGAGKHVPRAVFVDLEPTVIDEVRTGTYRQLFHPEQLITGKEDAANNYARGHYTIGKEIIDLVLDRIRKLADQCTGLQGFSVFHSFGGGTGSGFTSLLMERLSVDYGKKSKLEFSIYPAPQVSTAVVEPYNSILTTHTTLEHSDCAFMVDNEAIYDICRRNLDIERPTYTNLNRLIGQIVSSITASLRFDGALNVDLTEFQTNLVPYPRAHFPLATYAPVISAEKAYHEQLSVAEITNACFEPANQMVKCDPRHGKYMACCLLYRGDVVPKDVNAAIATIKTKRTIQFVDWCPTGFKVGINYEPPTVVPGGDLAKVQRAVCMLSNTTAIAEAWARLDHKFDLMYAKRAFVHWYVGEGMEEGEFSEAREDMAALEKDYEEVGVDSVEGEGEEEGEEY

H9 [1] = experiment: Effective dose against H9 cell lines; format: functional, cell-based; details: Homo sapiens
[2] = Therapeutic index valued has been determined in H9 cells; format: cell-based; details: human, read-out: Therapeutic index
[3] = tested on: Medulloblastoma tumour cell line; experiment: Effective dose against medulloblastoma tumor cell lines; format: functional; details: read-out: ED50 (the source's name)
RPMI [4] = experiment: Effective dose against 50% reduction in Human melanoma (RPMI)cell number after 3-day incubation; format: functional; details: 72 h, read-out: ED50 (the source's name)
[5] = biological target: T1, DNA topoisomerase II (Homo sapiens) (UniProt P11388+Q02880); experiment: Inhibitory activity against Human DNA topoisomerase II at dose 100 uM; format: protein assay
In short: (§1)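 Topo II activity read as ATP-dependent unknotting of P4 DNA. Test compound at 100 µM; % inhibition is relative to enzyme and DNA control reactions. VP-16 served as the reference inhibitor.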

KB [6] = experiment: Effective dose against 50% reduction in Human epidermoid carcinoma of the nasopharynx (KB) cell number after 3-day incubation; format: functional; details: 72 h, read-out: ED50 (the source's name)
[7] = biological target: T2, DNA topoisomerase 1 (Homo sapiens) (UniProt P11387); experiment: Inhibitory activity against Human DNA topoisomerase I at dose 100 uM
T2 sequence (whole entry): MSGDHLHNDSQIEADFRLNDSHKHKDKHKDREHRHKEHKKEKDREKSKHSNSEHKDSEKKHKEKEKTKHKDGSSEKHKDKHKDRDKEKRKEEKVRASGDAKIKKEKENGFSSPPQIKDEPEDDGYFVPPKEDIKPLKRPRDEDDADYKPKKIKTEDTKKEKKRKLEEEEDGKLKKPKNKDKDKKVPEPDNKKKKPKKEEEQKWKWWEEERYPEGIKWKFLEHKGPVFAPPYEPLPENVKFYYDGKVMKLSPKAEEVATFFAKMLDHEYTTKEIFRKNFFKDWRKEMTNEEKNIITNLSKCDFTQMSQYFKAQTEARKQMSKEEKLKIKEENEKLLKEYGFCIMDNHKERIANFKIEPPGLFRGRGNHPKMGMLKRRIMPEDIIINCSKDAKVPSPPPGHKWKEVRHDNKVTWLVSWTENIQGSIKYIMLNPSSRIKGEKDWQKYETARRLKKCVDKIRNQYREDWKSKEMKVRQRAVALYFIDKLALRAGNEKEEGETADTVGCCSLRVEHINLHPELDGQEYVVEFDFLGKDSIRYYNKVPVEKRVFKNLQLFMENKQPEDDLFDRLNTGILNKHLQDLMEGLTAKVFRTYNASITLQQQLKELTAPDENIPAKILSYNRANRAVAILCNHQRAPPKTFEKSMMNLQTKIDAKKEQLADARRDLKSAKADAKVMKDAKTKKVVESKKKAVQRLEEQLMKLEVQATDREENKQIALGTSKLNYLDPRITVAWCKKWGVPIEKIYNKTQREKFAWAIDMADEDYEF
In short: (§2)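 Topo I activity read as ATP-independent relaxation of supercoiled plasmid DNA. Test compound at 100 µM; % inhibition is relative to enzyme and DNA control reactions. Camptothecin served as the positive inhibitor control.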

KB [8] = experiment: Cellular protein-linked DNA breaks in KB oral carcinoma cell culture treated in triplicate at 50 uM for 1 hr; format: functional, Homo sapiens
In short: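 Read-out is potassium-SDS precipitable cpm in treated KB cultures, expressed as fold.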

HCT-8 [9] = experiment: Effective dose against 50% reduction in Human ileocecal carcinoma (HCT-8) cell number after 3-day incubation; format: functional; details: HCT-8, 72 h, read-out: ED50 (the source's name)
A549 = experiment: Effective dose against 50% reduction in Human lung carcinoma (A-549) cell number after 3-day incubation.; format: functional, cell-based
P388 [10] = experiment: Effective dose against 50% reduction in Murine leukemia (P-388) cell number after 3-day incubation; format: functional; details: Mus musculus, P388, 72 h; read-out: ED50 (the source's name)
TE-671 [11] = experiment: Effective dose against 50% reduction in Human CNS tumor (TE671) cell number after 3-day incubation; format: functional; details: TE-671, 72 h, read-out: ED50 (the source's name)
[12] = biological target: T2, DNA topoisomerase 1 (Homo sapiens); experiment: Inhibitory activity against human DNA topoisomerase I at dose 100 uM; in short: as §2
H9 [13] = experiment: Effective dose against growth of HIV infected H9 lymphocytes; format: functional; details: Homo sapiens, read-out: ED50 (the source's name)
[14] = biological target: T1, DNA topoisomerase II (Homo sapiens); experiment: Inhibitory activity against human DNA topoisomerase II at dose 100 uM; format: protein assay; in short: as §1
HCT-8 [15] = experiment: Effective dose against 50% reduction in Human ileocecal carcinoma (HCT-8) cell number after 3-day incubation.; format: functional, cell-based
H9 [16] = experiment: Inhibitory activity against growth of uninfected H9 lymphocytes; format: functional, cell-based; details: Homo sapiens
In short: (§3)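 Uninfected H9 cultures exposed to compound diluted in medium for 4 days at 37 °C. Cell density counted in a Coulter counter; IC₅₀ determined.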

H9 [17] = experiment: Inhibitory activity against growth of uninfected H9 lymphocytes by 50%; format: functional, cell-based; details: Homo sapiens; in short: as §3
RPMI [18] = experiment: Effective dose against 50% reduction in Human melanoma(RPMI) cell number after 3-day incubation; format: functional; details: 72 h, read-out: ED50 (the source's name)
H9 [19] = experiment: Effective dose against growth of HIV infected H9 lymphocytes by 50%; format: functional; details: Homo sapiens, read-out: ED50 (the source's name)
TE-671 [20] = experiment: Effective dose against 50% reduction in Human CNS tumor (TE671) cell number after 3-day incubation; - indicates inactive; format: functional, cell-based
P388 [21] = experiment: Effective dose against 50% reduction in Murine leukemia (P-388) cell number after 3-day incubation; - indicates inactive; format: functional, cell-based; details: Mus musculus
KB [22] = experiment: Effective dose against Human epidermoid carcinoma of the nasopharynx; - indicates inactive; format: functional, cell-based
KB [23] = experiment: Effective dose against 50% reduction in Human epidermoid carcinoma of the nasopharynx (KB) cell number after 3-day incubation; - indicates inactive; format: functional, cell-based
H9 [24] = experiment: Effective dose required to inhibit virus replication growth by 50%; format: functional; details: Homo sapiens, H9, read-out: ED50
H9 [25] = experiment: Inhibitory concentration required to inhibit uninfected growth of H9 lymphocytes by 50%; format: functional, cell-based; details: Homo sapiens; in short: as §3
[26] = biological target: T2, DNA topoisomerase 1 (Homo sapiens); experiment: Inhibitory activity against DNA topoisomerase I at dose 100 uM; in short: as §2
[27] = biological target: T1, DNA topoisomerase II (Homo sapiens); experiment: Inhibitory activity against DNA topoisomerase II at dose 100 uM; format: protein assay; in short: as §1
RPMI [28] = experiment: Effective dose against 50% reduction in Human melanoma (RPMI)cell number after 3-day incubation; - indicates inactive; format: functional, cell-based

SMILES | EC50 (RPMI [4]) [µg/mL] | EC50 (KB [6]) [µg/mL] | EC50 (P388 [10]) [µg/mL] | EC50 (TE-671 [11]) [µg/mL] | selectivity ratio [2] | Activity (KB [8]) | ED50 (A549) | EC50 (H9 [13]) [µg/mL] | ED50 (HCT-8 [15]) | IC50 (H9 [16]) [µg/mL] | also measured
COc1ccc(-c2oc3c(OC)c(OC)c(OC)c(O)c3c(=O)c2OC)cc1O |  |  |  |  |  |  |  |  |  |  | IC50 (Tubulin alpha chain): 0.83 µM
O=c1cc(-c2ccccc2)oc2cc(O)cc(O)c12 [CHRYSIN] |  |  |  |  | 9 |  |  |  |  |  | EC50 (H9 [1]): 5 µM
COc1cc(-c2oc3c(OC)c(OC)c(OC)c(O)c3c(=O)c2OC)ccc1O |  |  |  |  |  |  |  |  |  |  | EC50 [3]: 0.99 µg/mL (≈ 2.45 µM)
O=c1cc(-c2ccccc2)[s+]([O-])c2ccccc12 (centres undefined) | 5.5 (≈ 21.6 µM) | 5.5 (≈ 21.6 µM) | 1.18 (≈ 4.64 µM) | 3.66 (≈ 14.4 µM) |  | 1 | inactive |  |  |  | inhibition [5]: 0%; inhibition [7]: 100%; EC50 (HCT-8 [9]): 5.79 µg/mL (≈ 22.8 µM)
COc1cccc2sc(-c3ccccc3)cc(=O)c12 |  |  |  |  | 1 |  | inactive |  | inactive |  | IC50 (H9 [17]): 7 µg/mL (≈ 26.1 µM); EC50 (RPMI [18]): 5.5 µg/mL (≈ 20.5 µM); EC50 (H9 [19]): 7 µg/mL (≈ 26.1 µM); ED50 (TE-671 [20]): inactive; ED50 (P388 [21]): inactive; ED50 (KB [22]): inactive
Cc1cn([C@H]2C[C@H](N=[N+]=[N-])[C@@H](CO)O2)c(=O)[nH]c1=O [ZIDOVUDINE] |  |  |  |  |  |  |  |  |  |  | EC50 (H9 [24]): 0.04 µM; IC50 (H9 [25]): 2000 µM

Now from value to compound, other results behind:

EC50 (RPMI [4]) [µg/mL] | EC50 (KB [6]) [µg/mL] | EC50 (P388 [10]) [µg/mL] | EC50 (TE-671 [11]) [µg/mL] | SMILES | selectivity ratio [2] | Activity (KB [8]) | ED50 (A549) | EC50 (H9 [13]) [µg/mL] | ED50 (HCT-8 [15]) | IC50 (H9 [16]) [µg/mL] | also measured
5.5 (≈ 15.5 µM) | 5.5 (≈ 15.5 µM) | 4.83 (≈ 13.6 µM) | 4.58 (≈ 12.9 µM) | CC(=O)Oc1cc2sc(-c3ccccc3)cc(=O)c2cc1OC(C)=O | 4.6 | 1 | inactive | 0.65 (≈ 1.83 µM) | inactive | 3 (≈ 8.47 µM) | inhibition [12]: 0%; inhibition [14]: 100%
0.55 (≈ 2.16 µM) |  |  | 2.87 (≈ 11.3 µM) | O=c1cc(-c2ccccc2)sc2ccc(O)cc12 | 4.2 |  | inactive |  | inactive |  | IC50 (H9 [17]): 40 µg/mL (≈ 157 µM); EC50 (H9 [19]): 9.5 µg/mL (≈ 37.4 µM); ED50 (KB [23]): inactive; ED50 (P388 [21]): inactive
 |  | 9.31 (≈ 36.8 µM) |  | Nc1cccc2sc(-c3ccccc3)cc(=O)c12 | 2.5 | 1 | inactive | 20 (≈ 78.9 µM) | inactive | 50 (≈ 197 µM) | inhibition [26]: 100%; inhibition [27]: 0%; ED50 (TE-671 [20]): inactive; ED50 (RPMI [28]): inactive; ED50 (KB [23]): inactive
3.92 (≈ 14.5 µM) | 5.5 (≈ 20.3 µM) | 4.51 (≈ 16.7 µM) | 5.5 (≈ 20.3 µM) | O=c1cc(-c2ccccc2)sc2cc(O)c(O)cc12 | 2.3 | 1 | inactive | 0.8 (≈ 2.96 µM) |  | 1.8 (≈ 6.66 µM) | inhibition [26]: 100%; inhibition [27]: 0%; EC50 (HCT-8 [9]): 1.45 µg/mL (≈ 5.36 µM)
